Screens from PubChem.
APJ antag – blocks the human apelin receptor APJ; CHO-K1 APJ beta-arrestin complementation, luminescence; inhibition, % at 20 µM; actives 0.32% (n = 330,000); P35414;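 active = inhibition above about 40% at 20 µM, limit read from the data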;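 note: cells challenged with 10 nM apelin-13 agonist together with compound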
APJ agonist – agonists of human APJ apelin receptor; P35414; CHO-K1 APJ PathHunter beta-arrestin, luminescence; 0% DMSO wells, 100% apelin; activation, % at 20 µM; actives 0.11% (n = 330,000);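 active = activation more than six SD over the plate average, tested at 20 µM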
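Material: engineered CHO-K1 APJ arrestin reporter cells; amount: 1000 CHO-K1 reporter cells seeded per well; incubation: compound stimulation 90 min at 25 °C, detection 60 min; signal: luminescent beta-gal fragment complementation, chemiluminescent substrate; read-out basis: APJ agonist activity; controls: DMSO-only wells as negative, 10 nM Apelin-13 as positive control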
CCR6 antag – antagonists of human CCR6 receptor | P51684 | CHO-K1 CCR6 PathHunter beta-arrestin, luminescence, CCL20-stimulated | inhibition, % at 20 µM | actives 0.49% (n = 340,000) | AID 493098;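 active = compounds whose inhibition of the agonist-driven luminescence signal at 20 µM reaches about 50%, limit read from the data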;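 note: cells stimulated with CCL20 at 14 nM final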
Target sequence (P51684 whole entry, looked up): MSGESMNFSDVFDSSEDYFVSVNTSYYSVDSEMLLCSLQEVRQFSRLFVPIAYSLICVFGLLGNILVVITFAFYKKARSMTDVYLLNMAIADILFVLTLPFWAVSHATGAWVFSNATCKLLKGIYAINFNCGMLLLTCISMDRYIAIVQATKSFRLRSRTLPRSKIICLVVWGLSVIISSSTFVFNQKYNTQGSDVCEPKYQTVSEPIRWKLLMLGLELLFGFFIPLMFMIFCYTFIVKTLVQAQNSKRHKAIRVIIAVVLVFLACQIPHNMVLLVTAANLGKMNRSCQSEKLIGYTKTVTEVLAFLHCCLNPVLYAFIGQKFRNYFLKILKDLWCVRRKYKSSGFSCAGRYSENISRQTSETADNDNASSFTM
EBI2 antag – antagonists of human EBI2 receptor | EBI2 beta-arrestin recruitment, luminescence, 7a,25-OHC stimulated | inhibition, % at 5 µM | actives 0.81% (n = 360,000) | AID 651636; in the data active = inhibition above about 38%;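 note: enzyme fragment complementation signal reports receptor beta-arrestin coupling in cells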
CXCR6 block – CXCR6 (human) receptor inhibition | CHO-K1 PathHunter CXCR6 beta-arrestin, luminescence | actives 0.36% (n = 360,000) | inhibition, % at 20 µM | AID 602244; in the data active = inhibition above about 34%, passing the limit was not always enough;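 note: antagonist mode with CXCL16 agonist at 10 nM final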
EBI2 antag conf – confirmation of human EBI2 receptor antagonists. EBI2 beta-arrestin luminescence, 7a,25-OHC antagonism. AID 651997. inhibition, % at 5 µM. shares compounds with EBI2 antag. actives 29% (n = 2,400);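 active = inhibition of at least 50%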
EBI2 agonist – activates EBI2, counter-screen for EBI2 antagonists; shares compounds with EBI2 antag; EBI2-expressing cells, agonist mode, luminescence, 60 min; 0% vehicle, 100% 7α,25-dihydroxycholesterol control; activation, % at 5 µM; 2,400 tested, under 10 active; AID 652000;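 active = activation of at least 50%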
bGal counter – inhibits E. coli beta-galactosidase, counter-screen for EBI2 antagonists. shares compounds with EBI2 antag. purified beta-galactosidase, luminescent Galacton Star, 15 min. inhibition, % at 5 µM. actives 1% (n = 2,400);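 active = replicate-average signal at least 3 plate SD below neutral wells, shown as high inhibition, flagging enzyme-inhibiting false positives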;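 note: higher means stronger loss of beta-gal luminescence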
A number is an active result; . = inactive; / = not tested or not shown. Only some compounds are listed: those with a hit (about 1.5% of all), similar ones and a draw of the others.

SMILES	APJ antag	APJ agonist	CCR6 antag	EBI2 antag	CXCR6 block	EBI2 antag conf	EBI2 agonist	bGal counter
CCN(CC)C(=O)CC(c1cc(OC)c(OC)c(OC)c1)c1c(OC)cc(OC)c2c(-c3ccccc3)cc(=O)oc12 (stereo unspecified)	.	.	.	.	.	/	/	/
CC(=O)n1cc([C@H]2C=C(C(=O)N3CCN(Cc4ccccc4)CC3)O[C@@H](OCc3ccc(CO)cc3)C2)c2ccccc21	.	.	.	46.8	.	.	.	.
COc1ccc(NC(=O)CN(C)C(=O)c2ccc(NS(=O)(=O)c3ccc4[nH]c(=O)[nH]c4c3)cc2)cc1	.	.	.	.	.	/	/	/
O=c1[nH]c(CN2CCN(S(=O)(=O)c3ccccc3C(F)(F)F)CC2)nc2sc3c(c12)CCCC3	.	.	.	59	.	.	.	.
O=C(COc1ccc(Cl)cc1)N1CCN(c2ccc([N+](=O)[O-])c(N3CCOCC3)c2)CC1	.	.	.	85	.	61	.	.
CCN(CC)CCN1CCN(c2cnc(C)cn2)CC1	/	/	/	.	.	/	/	/
Cc1ccc(C)c(N2CCN(C(=O)c3cc4sccc4n3C)CC2)c1	.	.	.	74	.	.	.	.
CSc1ncnc2c1ncn2CCCN1CCN(c2ccccn2)CC1	/	/	/	.	.	/	/	/
O=C(c1cc2c(ccc3ccccc32)o1)N1CCN(c2ncc(C(F)(F)F)cc2Cl)CC1	.	.	.	91	.	79	.	.
O=C(COC(=O)/C=C/c1ccc(OC(F)F)cc1)NC(=O)NCc1ccccc1	.	.	.	50	.	.	.	.
Cc1ccc2[nH]ccc(=O)c2c1	.	.	.	.	.	/	/	/
COc1ccc(S(=O)CC(=O)Nc2ccc(Cl)cc2Cl)cc1 (stereo unspecified)	.	.	.	.	.	/	/	/
Cn1cc(S(=O)(=O)N2CCc3ccccc32)cc1C(=O)Nc1ccc(Cl)cc1	.	.	.	46	.	.	.	.
O=C(O)C1(Nc2ccccc2Cl)CCCC1	/	/	.	.	.	/	/	/
Oc1ccccc1/C=N/Nc1nn[nH]n1	.	.	.	.	.	/	/	/
CCOc1ccccc1N1CCN(C(=O)c2cc3c(C)cc(C)cc3[nH]2)CC1	.	.	.	52	.	.	.	.
CC(C)C12CN3CC(C(C)C)(CN(C1)C3c1ccc([N+](=O)[O-])o1)C2=O (stereo unspecified)	.	.	.	.	.	/	/	/
CCCCOc1ccc(C(=O)N/C(=C/C=C/c2ccccc2)C(=O)NCCCO)cc1	.	.	.	.	.	/	/	/
COc1cc(NC(=O)c2cc([N+](=O)[O-])ccc2N2CCOCC2)ccc1NC(=O)c1ccco1	.	.	.	55	.	.	.	.
O=C(NCc1ccc(Cl)cc1)[C@@H]1CCCN1S(=O)(=O)c1ccc(Cl)cc1	.	.	.	.	.	/	/	/
CC(C)c1ccc(NC(=S)Nc2ccc3cn[nH]c3c2)cc1	.	.	.	49.8	.	.	.	.
CC(C)Cn1cc(-c2cccc3nccn23)cn1	/	/	/	.	.	/	/	/
O=C1[C@@H]2Cc3c([nH]c4ccccc34)C(c3cccc([N+](=O)[O-])c3)N2C(=O)CN1C1CCN(Cc2ccccc2)CC1 (stereo partly specified)	.	.	/	41	.	.	.	.
COc1cccc(OC)c1C(=O)N1CCN(C(=O)c2ccc(-c3ccccc3)cc2)CC1	.	.	.	78.5	.	.	.	.
O=C(c1cc2ccccc2o1)N1CCN(S(=O)(=O)/C=C/c2ccccc2)CC1	.	.	.	92	.	86	.	.
COC(=O)[C@@]1(Cc2ccc(F)cc2)[C@H]2C(CC(=O)C(=O)N3CCCC3)C(=O)C[C@H]2CN1C(=O)c1ccccc1 (stereo partly specified)	/	/	/	.	.	/	/	/
COC(=O)Cc1ccc(NC(=O)c2ccc3c(c2)C(=O)N(Cc2ccco2)C3=O)cc1	.	.	.	52	.	.	.	.
CCOc1ccc(-c2c(C)n([O-])c3c([n+]2=O)CCCCC3)cc1	.	.	.	.	.	/	/	/
COc1cc2nc(CN3CCN(S(=O)(=O)c4ccc(C)c(C)c4)CC3)[nH]c(=O)c2cc1OC	.	.	.	47	.	.	.	.
CCOc1ccc(S(=O)(=O)N2CCCC(C(=O)NCCN3CCOCC3)C2)cc1Cl (stereo unspecified)	.	.	.	.	.	/	/	/
